Measurements pooled from the literature.
Lines come from different studies, so protocols differ.
Target: MAP kinase-activated protein kinase 2 (MAPKAPK2, Homo sapiens, UniProt P49137)

observed	method	tested at	remaining binding [%]	SMILES
cell-free assay	competition with immobilised ligand	1 µM	90	COc1cc(-c2cn(C3CCc4ccccc4N(CC(F)(F)F)C3=O)nn2)ccc1-n1ccc(C)n1 (stereo not drawn)
cell-free assay	competition with immobilised ligand	10 µM	100	CC(C)(C)c1ccc(-c2nc(CBr)nn2-c2cccc(O)c2)cc1
cell-free assay	competition with immobilised ligand	0.1 µM	73	COCCOc1nc(-c2ccc(Cl)nc2)nc2c1CN(C(=O)c1ncn3ccccc13)CC2
cell-free assay	competition with immobilised ligand	5 µM	100	COc1ncc2cc3ccccc3nc2c1C#N
binding		1 µM	100	C[C@H]1CCN(c2nccc(-c3cnn4ncccc34)n2)C1
binding	competition with immobilised ligand	1 µM	100	O=C(NCCCN1CCOCC1)c1ccc(Nc2nccc(-c3cc4ccccc4s3)n2)cc1
binding	competition with immobilised ligand	1 µM	100	C=CC(=O)N1CCC(C(=O)NCC(=O)N2CCN(c3nc(-c4cnc(N)nc4C(F)F)nc(N4CCOCC4)n3)CC2)CC1
binding	competition with immobilised ligand	10 µM	82	N#Cc1ccccc1CSc1nnc2c(n1)[nH]c1ccccc12
cell-free assay	competition with immobilised ligand	1 µM	83	CNCc1ccccc1-c1csc([C@@H](C)Nc2nc(C)nc3cc(OC)c(OC)cc23)c1
binding		1 µM	100	Cc1cnn2ncc(-c3ccnc(N(C)C)n3)c2c1
binding	competition with immobilised ligand	50 nM	62	C[C@@H]1CN(c2ccc3ncc(-c4ccc5[nH]nc(C6CC6)c5c4)n3n2)C[C@H](C)O1
cell-free assay	competition with immobilised ligand	0.1 µM	100	Cc1c[nH]c2nccc(Oc3c(F)cc(Nc4cc(Cl)nc(N)n4)cc3F)c12
binding	competition with immobilised ligand	1 µM	100	O=C(c1ccc(Nc2ncc(Cl)c(-c3cc4ccccc4s3)n2)cc1)N1CCC(N2CCCC2)CC1
binding		1 µM	100	CN(C)c1ncc(F)c(-c2cnn3ncccc23)n1
binding	competition with immobilised ligand	1 µM	100	O=C(c1ccc(Nc2nccc(-c3cc4ccccc4s3)n2)cc1)N1CCC(N2CCCC2)CC1
binding	competition with immobilised ligand	1 µM	100	O=C(Nc1c[nH]nc1C(=O)NC1CCNCC1)c1cc(F)cc(F)c1
cell-free assay	competition with immobilised ligand	1 µM	81	O=C(NS(=O)(=O)c1ccc(NCC2CCOCC2)c([N+](=O)[O-])c1)c1ccc(N2CCN(Cc3ccc(C(F)(F)F)cc3-c3ccc(Cl)cc3)CC2)cc1Oc1cnc2[nH]ccc2c1
binding		1 µM	100	c1cnn2ncc(-c3ccnc(N4CCC45COC5)n3)c2c1
cell-free assay	competition with immobilised ligand	1 µM	100	CN([C@@H]1CCc2c(CC(=O)O)c3ccccc3n2C1)S(=O)(=O)c1ccc(F)cc1
binding		1 µM	100	CN(C)c1nccc(-c2cnn3ncccc23)n1
binding	competition with immobilised ligand	10 µM	100	c1cncc(-c2cccc(Nc3nccc(NC4CCCCC4)n3)c2)c1
cell-free assay	competition with immobilised ligand	1 µM	60	COc1ccc2c(O[C@@H]3C[C@H]4C(=O)N[C@]5(C(=O)O)CC5/C=C\CCCCC[C@H](NC(=O)OC5CCCC5)C(=O)N4C3)cc(-c3csc(NC(=O)C(C)C)n3)nc2c1C (stereo partly drawn)
binding		1 µM	39	N[C@H]1CCN(c2nccc(-c3cnn4ncccc34)n2)C1
binding	competition with immobilised ligand	1 µM	100	COc1cnc(Nc2cccc(S(N)(=O)=O)c2)nc1N1CCN(c2ccccc2)CC1
